Columns and labels:
[1] = tested on: Rattus norvegicus; test: Effect on change in plasma triglycerides (TG) in triton-induced hyperlipidemic rats after peroral administration of 100 mg/kg.; assay type: functional; details: route oral
[2] = tested on: Rattus norvegicus; test: Effect on change in total cholesterol (TC) in triton-induced hyperlipidemic rats after peroral administration of 100 mg/kg.; assay type: functional; details: route oral
[3] = Partition coefficient (logP) (HPLC); assay type: physicochemical; details: octanol/water
Method in brief: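 Apparent log P* was estimated from reverse-phase HPLC retention time against methyl, ethyl, n-propyl, n-butyl and n-hexyl benzoate standards. Column was C18 at 40 °C with mobile phase CH3OH/0.05 M […] pH 7.4 at 1.0 mL/min, and detection was UV at 230 nm.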

[4] = tested on: Rattus norvegicus; test: Effect on change in plasma triglycerides (TG) in triton-induced hyperlipidemic rats after po administration of 10 mg/kg; assay type: functional
[5] = tested on: Rattus norvegicus; test: Effect on change in total cholesterol (TC) in triton-induced hyperlipidemic rats after po administration of 10 mg/kg; assay type: functional

SMILES | Change [1] | Change [2] | logP [3] | Change [4] | Change [5]
CCOP(=O)(Cc1ccc(-c2nc3ccc(Br)cc3c(=O)n2CC)cc1)OCC | <-42% | <-29% | – | – | –
CC(C)OP(=O)(Cc1ccc(-c2nc3ccc(Br)cc3c(=O)n2C)cc1)OC(C)C | <-37% | -11% | 4.88 | – | –
CCOP(=O)(Cc1ccc(-c2nc3ccc(Br)cc3c(=O)n2CC(=O)O)cc1)OCC | 13% | 5% | – | – | –
CCOP(=O)(Cc1ccc(-c2nc(OC)c3cc(OC)c(OC)cc3n2)cc1)OCC | <-86% | <-60% | 4.51 | – | –
CCOP(=O)(Cc1ccc(-c2nc(O)c3c(F)cccc3n2)cc1)OCC | -8% | -8% | 3.13 | – | –
CCOP(=O)(Cc1ccc(-c2nc(OCc3ccc(Br)cc3F)c3cc(Br)ccc3n2)cc1)OCC | -4% | <-12% | – | – | –
CCOP(=O)(Cc1ccc(-c2nc3cc(OC)c(OC)cc3c(=O)n2Cc2ccccc2)cc1)OCC | <-85% | <-60% | 4.49 | < -30% | < -15%
CCOP(=O)(Cc1ccc(-c2nc(O)c3ccccc3n2)cc1)OCC | – | – | 2.55 | – | –
COc1nc(-c2ccc(CP(=O)(OC)OC)cc2)nc2ccc(Br)cc12 | -9% | -9% | 5.61 | – | –
COc1cc2nc(-c3ccc(CP(=O)(OC)OC)cc3)nc(O)c2cc1OC | -11% | -18% | 2.6 | – | –
CCOP(=O)(Cc1ccc(-c2nc(OC)c3c(F)cccc3n2)cc1)OCC | -28% | -25% | 5.13 | – | –
CCOP(=O)(Cc1ccc(-c2nc3cccc(F)c3c(=O)n2C)cc1)OCC | -12% | <-15% | 3.18 | – | –
C=CCn1c(-c2ccc(CP(=O)(OCC)OCC)cc2)nc2cc(OC)c(OC)cc2c1=O | – | – | – | <-61% | <-41%
C=CCOc1nc(-c2ccc(CP(=O)(OCC)OCC)cc2)nc2cc(OC)c(OC)cc12 | <-71% | <-35% | – | – | –
COc1cc2nc(-c3ccc(CP(=O)(OC)OC)cc3)nc(OC)c2cc1OC | <-52% | <-48% | 3.75 | – | –
CCOP(=O)(Cc1ccc(-c2nc3ccc(Br)cc3c(=O)n2Cc2ccc(Br)cc2F)cc1)OCC | -16% | -1% | – | – | –
CCOP(=O)(Cc1ccc(-c2nc(OCc3ccccc3)c3cc(OC)c(OC)cc3n2)cc1)OCC | <-40% | <-21% | – | – | –

SMILES | Change [1] | Change [2] | logP [3] | Change [4] | Change [5]
C=CCOc1nc(-c2ccc(CP(=O)(OCC)OCC)cc2)nc2ccc(Br)cc12 | -18% | -2% | – | – | –
CCOP(=O)(Cc1ccc(-c2nc(Oc3ccccc3)c3cc(Br)ccc3n2)cc1)OCC | <16% | 4% | 7.67 | – | –
CCOP(=O)(Cc1ccc(-c2nc3ccccc3c(=O)n2C)cc1)OCC | <31% | 38% | 3.29 | – | –
COc1cc2nc(-c3ccc(CP(=O)(OC(C)C)OC(C)C)cc3)nc(OC)c2cc1OC | <-81% | < -60% | 5.53 | – | –
COc1cc2nc(-c3ccc(CP(=O)(OC(C)C)OC(C)C)cc3)n(C)c(=O)c2cc1OC | <-81% | <-58% | 4.2 | -8% | -4%
CCOc1nc(-c2ccc(CP(=O)(OCC)OCC)cc2)nc2ccc(Br)cc12 | <-29% | -14% | 7.01 | – | –
CCOP(=O)(Cc1ccc(-c2nc(OC)c3ccccc3n2)cc1)OCC | -5% | 56% | 5.26 | – | –
CCOP(=O)(Cc1ccc(-c2nc(OC)c3cc(Br)ccc3n2)cc1)OCC | 2% | 1% | 6.37 | – | –
CCOP(=O)(Cc1ccc(-c2nc3cc(OC)c(OC)cc3c(=O)n2C)cc1)OCC | <-86% | <-51% | 3.41 | -21% | -11%
COc1cc2nc(-c3ccc(CP(=O)(OC(C)C)OC(C)C)cc3)nc(O)c2cc1OC | -32% | <-35% | 4.38 | – | –
CCOP(=O)(Cc1ccc(-c2nc(O)c3cc(OC)c(OC)cc3n2)cc1)OCC | -37% | <-22% | 3.36 | – | –
CCOP(=O)(Cc1ccc(-c2nc3ccc(Br)cc3c(=O)n2Cc2ccccc2)cc1)OCC | <-54% | <-34% | 5.17 | – | –
COc1cc2nc(-c3ccc(CP(=O)(OC)OC)cc3)n(C)c(=O)c2cc1OC | <-41% | <-27% | 2.65 | – | –
CCOP(=O)(Cc1ccc(-c2nc(OCC(=O)O)c3cc(Br)ccc3n2)cc1)OCC | -2% | -14% | – | – | –
CCOP(=O)(Cc1ccc(-c2nc3ccc(Br)cc3c(=O)n2C)cc1)OCC | <-35% | <-16% | 4.09 | – | –
C=CCn1c(-c2ccc(CP(=O)(OCC)OCC)cc2)nc2ccc(Br)cc2c1=O | <-43% | <-25% | – | – | –
CCOP(=O)(Cc1ccc(C(=O)Nc2ccc(Br)cc2C#N)cc1)OCC [IBROLIPIM] | < -85% | < -69% | 3.21 | -54% | -27%

— ChEMBL document CHEMBL1129741, “Synthesis and hypolipidemic activities of novel 2-[4-[diethoxyphosphoryl)methyl]phenyl]quinazolines and 4(3H)-quinazolinones” (J Med Chem, 1996)
